For 21 compounds, MIC results are on record in ChEMBL document CHEMBL2407080, “Synthesis and antifungal activities of cyclic octa-lipopeptide burkholdine analogues” (2013).

What is called MIC is the lowest concentration found to suppress growth. A higher MIC goes with weaker potency.

≈ marks a conversion by molar mass, not a printed value.

What all share (format): functional
The test system of one experiment is Aspergillus oryzae. Nature of the experiment: Antifungal activity against Aspergillus oryzae 1-Murasaki-1 after 24 hrs by two-fold serial dilution method. The settings on record: 1-Murasaki-1, 24 h. Put shortly:
(§1)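 Broth twofold serial dilution MIC. Organisms were pre-grown 2 days in YPD broth, and the assay was run in YPD. Compound started at […] in medium with 0.1% DMSO, then serially diluted twofold. Each well was inoculated with about 5.0 × 10³ cells and incubated 24 h at 30 °C. MIC is the lowest concentration with no visible growth.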

The subject of another experiment is Saccharomyces cerevisiae. As to the kind of experiment: Antifungal activity against Saccharomyces cerevisiae X2180-1A after 24 hrs by two-fold serial dilution method. The method, boiled down: as §1
The nature of experiment [1]: Antifungal activity against Candida viswanathii NBRC10321 after 24 hrs by two-fold serial dilution method. The method, boiled down: as §1

In the case of `CCCCCCCCCCCCNC(=O)[C@H]1CC(=O)N[C@H](CO)C(=O)N[C@H](Cc2ccc(O)cc2)C(=O)N[C@H](CC(N)=O)C(=O)NCC(=O)N[C@@H](CC(N)=O)C(=O)N[C@@H](CO)C(=O)N[C@@H](CC(N)=O)C(=O)N1`, the figures for the MIC (in the experiment with Aspergillus oryzae; against Saccharomyces cerevisiae; in experiment [1]) were 800 µg/mL (≈ 785 µM), 400 µg/mL (≈ 392 µM) and more than 800 µg/mL, respectively.
On the same counts, the results for `CCCCCCCCCCCCNC(=O)[C@@H]1CC(=O)N[C@H](CO)C(=O)N[C@H](Cc2ccc(O)cc2)C(=O)N[C@@H](CC(N)=O)C(=O)NCC(=O)N[C@@H](CC(N)=O)C(=O)N[C@@H](CO)C(=O)N[C@@H](CC(N)=O)C(=O)N1` are 800 µg/mL (≈ 785 µM), more than 800 µg/mL and more than 800 µg/mL.
On the same counts, the results for `CCCCCCCCCCCCNC(=O)[C@@H]1CC(=O)N[C@H](CO)C(=O)N[C@@H](Cc2ccc(O)cc2)C(=O)N[C@@H](CC(N)=O)C(=O)NCC(=O)N[C@@H](CC(N)=O)C(=O)N[C@@H](CO)C(=O)N[C@@H](CC(N)=O)C(=O)N1` are more than 800 µg/mL, 400 µg/mL (≈ 392 µM) and more than 800 µg/mL.
On the same counts, the results for `CCCCCCCCCCCCNC(=O)[C@@H]1CC(=O)N[C@@H](CO)C(=O)N[C@@H](Cc2ccc(O)cc2)C(=O)N[C@@H](CC(N)=O)C(=O)NCC(=O)N[C@@H](CC(N)=O)C(=O)N[C@@H](CO)C(=O)N[C@@H](CC(N)=O)C(=O)N1` are 200 µg/mL (≈ 196 µM), 800 µg/mL (≈ 785 µM) and more than 800 µg/mL.
As for `CCCCCCCCCCCCNC(=O)[C@H]1CC(=O)N[C@H](CO)C(=O)N[C@@H](Cc2ccc(O)cc2)C(=O)N[C@H](CC(N)=O)C(=O)NCC(=O)N[C@@H](CC(N)=O)C(=O)N[C@@H](CO)C(=O)N[C@@H](CC(N)=O)C(=O)N1`, the MIC was 400 µg/mL (≈ 392 µM) in the experiment with Aspergillus oryzae, 400 µg/mL (≈ 392 µM) in the experiment on Saccharomyces cerevisiae and more than 800 µg/mL in experiment [1].
With `CCCCCCCCCCCCNC(=O)[C@@H]1CC(=O)N[C@H](CO)C(=O)N[C@@H](Cc2ccc(O)cc2)C(=O)N[C@H](CC(N)=O)C(=O)NCC(=O)N[C@@H](CC(N)=O)C(=O)N[C@@H](CO)C(=O)N[C@@H](CC(N)=O)C(=O)N1`, the MIC against Aspergillus oryzae is 100 µg/mL (≈ 98.1 µM); with Saccharomyces cerevisiae it was 50 µg/mL (≈ 49.1 µM); in experiment [1], 400 µg/mL (≈ 392 µM).
On the same counts, the results for `NC(=O)C[C@@H]1NC(=O)CNC(=O)[C@H](CC(N)=O)NC(=O)[C@H](Cc2ccc(O)cc2)NC(=O)[C@H](CO)NC(=O)CCNC(=O)[C@H](CC(N)=O)NC(=O)[C@H](CO)NC1=O` are more than 800 µg/mL, more than 800 µg/mL and 800 µg/mL (≈ 990 µM).
On the same counts, the results for `CCCCCCCCCCCCNC(=O)[C@H]1CC(=O)N[C@@H](CO)C(=O)N[C@@H](Cc2ccc(O)cc2)C(=O)N[C@H](CC(N)=O)C(=O)NCC(=O)N[C@@H](CC(N)=O)C(=O)N[C@@H](CO)C(=O)N[C@@H](CC(N)=O)C(=O)N1` are 800 µg/mL (≈ 785 µM), 800 µg/mL (≈ 785 µM) and more than 800 µg/mL.
On the same counts, the results for `CCCCCCCCCCCCNC(=O)[C@H]1CC(=O)N[C@H](CO)C(=O)N[C@@H](Cc2ccc(O)cc2)C(=O)N[C@@H](CC(N)=O)C(=O)NCC(=O)N[C@@H](CC(N)=O)C(=O)N[C@@H](CO)C(=O)N[C@@H](CC(N)=O)C(=O)N1` are more than 800 µg/mL, 400 µg/mL (≈ 392 µM) and more than 800 µg/mL.
For `NC(=O)C[C@@H]1NC(=O)CNC(=O)[C@@H](CC(N)=O)NC(=O)[C@H](Cc2ccc(O)cc2)NC(=O)[C@@H](CO)NC(=O)CCNC(=O)[C@H](CC(N)=O)NC(=O)[C@H](CO)NC1=O`, the MIC was more than 800 µg/mL against Aspergillus oryzae, 800 µg/mL (≈ 990 µM) against Saccharomyces cerevisiae and more than 800 µg/mL in experiment [1].
Regarding `CCCCCCCCCCCCNC(=O)[C@@H]1CC(=O)N[C@H](CO)C(=O)N[C@H](Cc2ccc(O)cc2)C(=O)N[C@H](CC(N)=O)C(=O)NCC(=O)N[C@@H](CC(N)=O)C(=O)N[C@@H](CO)C(=O)N[C@@H](CC(N)=O)C(=O)N1`, the MIC in the experiment with Aspergillus oryzae was 50 µg/mL (≈ 49.1 µM); against Saccharomyces cerevisiae, 25 µg/mL (≈ 24.5 µM); in experiment [1], 800 µg/mL (≈ 785 µM).
On the same counts, the results for `CCCCCCCCCCCCNC(=O)[C@@H]1CC(=O)N[C@@H](CO)C(=O)N[C@@H](Cc2ccc(O)cc2)C(=O)N[C@H](CC(N)=O)C(=O)NCC(=O)N[C@@H](CC(N)=O)C(=O)N[C@@H](CO)C(=O)N[C@@H](CC(N)=O)C(=O)N1` are 400 µg/mL (≈ 392 µM), more than 800 µg/mL and 800 µg/mL (≈ 785 µM).
On the same counts, the results for `CCCCCCCCCCCCNC(=O)[C@@H]1CC(=O)N[C@@H](CO)C(=O)N[C@H](Cc2ccc(O)cc2)C(=O)N[C@@H](CC(N)=O)C(=O)NCC(=O)N[C@@H](CC(N)=O)C(=O)N[C@@H](CO)C(=O)N[C@@H](CC(N)=O)C(=O)N1` are 400 µg/mL (≈ 392 µM), more than 800 µg/mL and 800 µg/mL (≈ 785 µM).
On the same counts, the results for `CCCCCCCCCCCCNC(=O)[C@@H]1CC(=O)N[C@@H](CO)C(=O)N[C@H](Cc2ccc(O)cc2)C(=O)N[C@H](CC(N)=O)C(=O)NCC(=O)N[C@@H](CC(N)=O)C(=O)N[C@@H](CO)C(=O)N[C@@H](CC(N)=O)C(=O)N1` are 400 µg/mL (≈ 392 µM), 800 µg/mL (≈ 785 µM) and more than 800 µg/mL.
`CCCCCCCCCCC[C@H](O)[C@H](O)[C@H](O)C[C@H]1CC(=O)N[C@@H](CO)C(=O)N[C@H]([C@H](O)c2ccc(O)cc2)C(=O)N[C@H](CC(N)=O)C(=O)NCC(=O)N[C@@H](CC(N)=O)C(=O)N[C@@H](CO)C(=O)N[C@@H]([C@H](O)C(N)=O)C(=O)N1` displayed a minimum inhibitory concentration (MIC) with Saccharomyces cerevisiae of 1.6 µg/mL (≈ 1.46 µM).
`CCCCCCCCCCCCNC(=O)[C@H]1CC(=O)N[C@@H](CO)C(=O)N[C@H](Cc2ccc(O)cc2)C(=O)N[C@@H](CC(N)=O)C(=O)NCC(=O)N[C@@H](CC(N)=O)C(=O)N[C@@H](CO)C(=O)N[C@@H](CC(N)=O)C(=O)N1`: the values for the MIC (against Aspergillus oryzae; in the experiment on Saccharomyces cerevisiae; in experiment [1]) were more than 800 µg/mL, 800 µg/mL (≈ 785 µM) and more than 800 µg/mL, respectively.
In the case of `CCCCCCCCCCCCNC(=O)[C@H]1CC(=O)N[C@@H](CO)C(=O)N[C@@H](Cc2ccc(O)cc2)C(=O)N[C@@H](CC(N)=O)C(=O)NCC(=O)N[C@@H](CC(N)=O)C(=O)N[C@@H](CO)C(=O)N[C@@H](CC(N)=O)C(=O)N1`, the MIC in the experiment on Aspergillus oryzae is more than 800 µg/mL; in the experiment on Saccharomyces cerevisiae, 200 µg/mL (≈ 196 µM); in experiment [1], more than 800 µg/mL.
On to `CCCCCCCCCCCCNC(=O)[C@H]1CC(=O)N[C@H](CO)C(=O)N[C@H](Cc2ccc(O)cc2)C(=O)N[C@@H](CC(N)=O)C(=O)NCC(=O)N[C@@H](CC(N)=O)C(=O)N[C@@H](CO)C(=O)N[C@@H](CC(N)=O)C(=O)N1`, for which the values for the MIC (in the experiment with Aspergillus oryzae; in the experiment on Saccharomyces cerevisiae; in experiment [1]) were 800 µg/mL (≈ 785 µM), 800 µg/mL (≈ 785 µM) and more than 800 µg/mL, respectively.
Regarding `CCCCCCCCCCCCNC(=O)[C@H]1CC(=O)N[C@@H](CO)C(=O)N[C@H](Cc2ccc(O)cc2)C(=O)N[C@H](CC(N)=O)C(=O)NCC(=O)N[C@@H](CC(N)=O)C(=O)N[C@@H](CO)C(=O)N[C@@H](CC(N)=O)C(=O)N1`, the figures for the MIC (in the experiment with Aspergillus oryzae; in the experiment with Saccharomyces cerevisiae; in experiment [1]) were 100 µg/mL (≈ 98.1 µM), 50 µg/mL (≈ 49.1 µM) and more than 800 µg/mL, respectively.
`C[C@@H]1[C@H](O)[C@@H](C)/C=C/C=C/C=C/C=C/C=C/C=C/C=C/[C@H](O[C@@H]2O[C@H](C)[C@@H](O)[C@H](N)[C@@H]2O)C[C@@H]2O[C@](O)(C[C@@H](O)C[C@@H](O)[C@H](O)CC[C@@H](O)C[C@@H](O)CC(=O)O[C@H]1C)C[C@H](O)[C@H]2C(=O)O` [AMPHOTERICIN B] returned an MIC against Saccharomyces cerevisiae of 0.8 µg/mL (≈ 0.866 µM).
Take `NC(=O)C[C@@H]1NC(=O)CNC(=O)[C@@H](CC(N)=O)NC(=O)[C@@H](Cc2ccc(O)cc2)NC(=O)[C@@H](CO)NC(=O)CCNC(=O)[C@H](CC(N)=O)NC(=O)[C@H](CO)NC1=O`: the minimal inhibitory concentration (MIC) is 800 µg/mL (≈ 990 µM) in the experiment with Aspergillus oryzae, 800 µg/mL (≈ 990 µM) in the experiment on Saccharomyces cerevisiae and more than 800 µg/mL in experiment [1].
